Experimental data from different studies.
Target: Ephrin type-B receptor 4 (EPHB4, Homo sapiens, UniProt P54760)
Residues used in one study (P54760 16-987): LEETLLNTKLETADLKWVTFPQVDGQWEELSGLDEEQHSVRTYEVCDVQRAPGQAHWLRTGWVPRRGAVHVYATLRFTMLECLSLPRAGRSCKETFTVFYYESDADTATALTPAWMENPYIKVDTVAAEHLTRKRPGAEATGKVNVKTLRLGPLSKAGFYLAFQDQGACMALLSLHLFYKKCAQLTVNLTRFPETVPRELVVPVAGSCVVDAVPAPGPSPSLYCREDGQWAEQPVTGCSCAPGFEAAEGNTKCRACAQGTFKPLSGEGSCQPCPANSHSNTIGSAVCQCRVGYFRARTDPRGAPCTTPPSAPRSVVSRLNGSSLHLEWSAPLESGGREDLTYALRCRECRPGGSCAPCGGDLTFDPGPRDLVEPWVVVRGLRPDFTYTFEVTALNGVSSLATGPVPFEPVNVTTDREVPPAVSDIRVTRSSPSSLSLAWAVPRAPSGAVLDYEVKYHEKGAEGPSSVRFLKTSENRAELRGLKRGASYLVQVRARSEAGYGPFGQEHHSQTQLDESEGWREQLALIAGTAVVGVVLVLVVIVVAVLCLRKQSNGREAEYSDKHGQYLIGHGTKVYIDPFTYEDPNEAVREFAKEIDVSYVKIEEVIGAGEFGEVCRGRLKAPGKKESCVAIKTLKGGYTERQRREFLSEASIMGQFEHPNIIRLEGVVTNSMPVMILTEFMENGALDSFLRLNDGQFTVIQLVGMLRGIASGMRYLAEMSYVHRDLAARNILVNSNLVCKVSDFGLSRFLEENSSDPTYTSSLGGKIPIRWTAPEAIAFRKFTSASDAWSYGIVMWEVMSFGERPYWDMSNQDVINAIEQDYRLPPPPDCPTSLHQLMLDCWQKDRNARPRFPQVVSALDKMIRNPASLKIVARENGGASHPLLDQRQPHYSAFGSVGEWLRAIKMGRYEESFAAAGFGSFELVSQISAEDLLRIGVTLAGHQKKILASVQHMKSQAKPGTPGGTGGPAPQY

`O=c1[nH]c2ccccc2n1C1CCN(Cc2ccc(-c3[nH]c4cc5ncnc5cc4nc3-c3ccccc3)cc2)CC1` has a remaining signal of 96.4% (cell-free assay; 0.5 µM).
`C#Cc1n[nH]c2c(-c3cn([C@@H](C)c4ccccn4)c(=O)[nH]c3=O)cc(F)cc12` gave an inhibition of 5.5% (enzyme activity, inhibitor; 0.1 µM).
`Cn1cc(-c2cccc(N3CCc4c(sc5c4CC(C)(C)C5)C3=O)c2CO)cc(Nc2ccncn2)c1=O` has an inhibition of 0% (enzyme activity, inhibitor; 1 µM).
For `Cc1nn(C)cc1-c1nc2c(N3CCN(Cc4ccc(Cl)cc4)CC3)c(Cl)cnc2[nH]1`, the remaining binding was 100% (binding, competition with immobilised ligand; 1 µM).
For `COc1cc(Nc2ncc(F)c(Nc3ccc4c(n3)NC(=O)C(C)(C)O4)n2)cc(OC)c1OC`, the inhibition was 50% (binding, competition with immobilised ligand; 10 µM).
The remaining binding of `N#CC1(c2ccccn2)CCN(Cc2cc(C(=O)O)c(=O)n3ccccc23)CC1` is reported as 83% (cell-free assay, competition with immobilised ligand; 1 µM).
With `C#Cc1n[nH]c2c(-c3cn([C@@H](C)c4ccccc4)c(=O)[nH]c3=O)cc(F)cc12` the inhibition was 1.4% (enzyme activity, inhibitor; 0.1 µM).
For `Cn1cc(-c2cc(F)cc(N3CCn4c(cc5c4CCCC5)C3=O)c2CO)cc(Nc2ccc(N3CCN(C4COC4)CC3)cn2)c1=O`, the inhibition was 8% (enzyme activity, inhibitor; 0.1 µM).
`Cn1cncc1[C@](O)(COc1ccc(C#N)cc1-c1ccc(OC(F)(F)F)cc1)c1ccc(C#N)cc1` has a remaining binding of 98% (cell-free assay, competition with immobilised ligand; 1 µM).
With `COc1ncccc1-c1cnn2ccc(N3CCN(C(=O)OC(C)C)CC3)nc12` the remaining binding was 100% (binding, competition with immobilised ligand; 1 µM).
